Test results taken from paper PMC6298601 (Biochemical pharmacology, 2018).
“And” between values parts separate entries of the source, which are not always exact repeats. Equal entries are not always repeated. “Also recorded” adds a separate entry of the source. Where two headings read alike, the source gives them in different places.

Key:
recombinant human MAO-A = biological target: T1, recombinant human MAO-A (Homo sapiens, UniProt P21397); experiment: Fluorometric kynuramine deamination assay, recombinant human MAO-A inhibition; type: biochemical
T1 sequence (P21397 1-527): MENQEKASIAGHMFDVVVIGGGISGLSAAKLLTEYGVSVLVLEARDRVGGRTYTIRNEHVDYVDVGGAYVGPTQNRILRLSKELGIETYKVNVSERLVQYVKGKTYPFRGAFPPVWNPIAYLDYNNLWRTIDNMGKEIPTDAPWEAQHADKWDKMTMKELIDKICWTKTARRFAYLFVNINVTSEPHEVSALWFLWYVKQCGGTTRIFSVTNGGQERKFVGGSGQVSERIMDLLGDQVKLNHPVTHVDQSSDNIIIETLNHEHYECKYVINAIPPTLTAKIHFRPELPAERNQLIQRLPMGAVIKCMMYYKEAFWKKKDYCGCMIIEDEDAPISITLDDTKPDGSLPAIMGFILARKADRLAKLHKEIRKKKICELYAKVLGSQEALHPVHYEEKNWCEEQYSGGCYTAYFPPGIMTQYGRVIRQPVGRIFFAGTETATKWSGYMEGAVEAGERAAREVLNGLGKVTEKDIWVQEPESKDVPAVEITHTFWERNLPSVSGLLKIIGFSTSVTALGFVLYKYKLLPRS

[1] = cited from earlier work
recombinant human MAO-B [2] = biological target: T2, recombinant human MAO-B (Homo sapiens, UniProt P27338); experiment: biochemical; type: biochemical
T2 sequence (P27338 1-520): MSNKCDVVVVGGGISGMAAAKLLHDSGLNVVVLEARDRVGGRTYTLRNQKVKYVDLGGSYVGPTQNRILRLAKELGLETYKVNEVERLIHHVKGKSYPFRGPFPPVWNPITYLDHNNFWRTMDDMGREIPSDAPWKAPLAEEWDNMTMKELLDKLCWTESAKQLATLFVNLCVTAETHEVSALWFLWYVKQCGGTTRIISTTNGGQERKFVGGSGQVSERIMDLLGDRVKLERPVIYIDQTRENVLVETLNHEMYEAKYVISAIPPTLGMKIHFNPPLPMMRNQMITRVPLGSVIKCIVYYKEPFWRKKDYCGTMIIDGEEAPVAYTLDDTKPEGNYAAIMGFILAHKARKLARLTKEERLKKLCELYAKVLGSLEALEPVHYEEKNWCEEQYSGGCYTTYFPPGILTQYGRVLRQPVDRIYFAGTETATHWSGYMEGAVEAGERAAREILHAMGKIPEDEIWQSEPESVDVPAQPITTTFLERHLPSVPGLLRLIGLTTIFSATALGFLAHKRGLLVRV

[3] = Solubility observation at the concentrations tested; conditions: at the concentrations tested in the MAO assays
recombinant human MAO-B [4] = biological target: T2, recombinant human MAO-B; type: binding
recombinant human MAO-B [5] = biological target: T2, recombinant human MAO-B; type: biochemical
recombinant human MAO-B [6] = biological target: T2, recombinant human MAO-B; type: biochemical; remark: listed apart in the source
[7] = tested on: MAO activity in Neuroscreen-1 (NS-1) cells; experiment: MAO activity in lysates of treated Neuroscreen-1; type: cell-based, rat; conditions: deprenyl 1.0 μM, 12 hours
Procedure, shortened: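 NS-1 cells (rat PC12 subclone) in suspension culture were treated for 12 hours with test compound (100 µM), a selective MAO-B inhibitor reference (1.0 µM) or ethanol, alongside untreated controls. Lysates were prepared from the cells. MAO activity in the lysates was measured by fluorometric kynuramine deamination, with kynuramine at 80 µM for MAO-A and 50 µM for MAO-B.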

[8] = read-out: MAO-B IC50 (μM) ± S.D., kynuramine 50 μM, test compounds 0.01 to 100 μM, mean ± S.D. of triplicate

## CCCCC/C=C\C/C=C\C/C=C\C/C=C\CCCC(=O)OC(CO)CO [2-AG, 2-arachidonoylglycerol]
Recombinant human MAO-A
  IC50: > 100 µM
[1]; ref 48
  critical micellar concentration (CMC): 4.2 ± 0.5 µM
Recombinant human MAO-B [2]
  IC50: 50.5 ± 0.515 µM
[3]
  solubility issues: did not show any solubility issues

## CCCCC/C=C\C/C=C\C/C=C\C/C=C\CCCC(=O)N[C@H](C)CO [(R)-(+)-Methanandamide]
Recombinant human MAO-B [2]; [8]
  IC50: 51.1 ± 1.3 µM
[3]
  solubility issues: did not show any solubility issues

## CCCCC/C=C\C/C=C\C/C=C\C/C=C\CCCC(=O)NCCO [Anandamide]
Recombinant human MAO-A
  IC50: > 100 µM
Recombinant human MAO-B [2]
  IC50: 40 ± 4.6 µM

## CCCCC/C=C\C/C=C\C/C=C\C/C=C\CCCC(=O)NCC(=O)O [NA-glycine, N-arachidonyl-glycine]
[1]; ref 48
  critical micellar concentration (CMC): > 100 µM

## CCCCC/C=C\C/C=C\C/C=C\C/C=C\CCCCOC(CO)CO [Noladin ether]
Recombinant human MAO-B [2]; [8]
  IC50: 18.2 ± 1.45 µM
[3]
  solubility issues: did not show any solubility issues

## CCCCCCCC/C=C\CCCCCCCC(=O)NCCO [Oleylethanolamide]
Recombinant human MAO-A; kynuramine 80 μM, test compounds 0.01 to 100 μM, mean ± S.D. of triplicate
  MAO-A IC50 (μM) ± S.D.: no activity
Recombinant human MAO-B [2]; kynuramine 50 μM, test compounds 0.01 to 100 μM, mean ± S.D. of triplicate
  MAO-B IC50 (μM) ± S.D.: no activity
Recombinant human MAO-B [2]; [8]
  IC50: > 100 µM

## CCCCC/C=C\C/C=C\C/C=C\C/C=C\CCCC(=O)OCCN [Virodhamine]
Recombinant human MAO-B [4]; equilibrium dialysis overnight
  nature of binding with MAO-B (reversibility): irreversible
Recombinant human MAO-B [4]; virodhamine 10.0 μM, 20 min at 37 °C, dialysis 14-16 h at 4 °C
  enzyme activity recovered after overnight dialysis: 2.644 ± 0.450%
Recombinant human MAO-B [4]; virodhamine 10.0 μM, 20 min incubation
  inhibition of catalytic activity before dialysis: almost complete inhibition
Recombinant human MAO-B [5]; Lineweaver-Burk analysis and dialysis
  MAO-B Type of Inhibition: mixed mechanism/irreversible binding; also recorded: mixed enzyme inhibition mechanism
Recombinant human MAO-B [5]; read-out: MAO-B Ki (μM) ± S.D., kynuramine 1.90 to 500 μM, mean ± S.D. of triplicate
  Ki: 0.258 ± 0.037 µM
Recombinant human MAO-B [2]; ratio of IC50 MAO-A / MAO-B
  fold greater inhibition of MAO-B compared to MAO-A: ~ 55 fold and > 54 fold
Recombinant human MAO-B [2]; [8]
  IC50: 0.71 ± 0.04 µM
Recombinant human MAO-B [6]; 0.25 μM virodhamine, pre-incubation 0-15 min
  inhibition of MAO-B after pre-incubation: 55-70%
Recombinant human MAO-B [6]; pre-incubation 0-15 min, virodhamine 2.5 μM, deprenyl 0.100 μM
  time dependence of MAO-B inhibition: time-dependent
Recombinant human MAO-B [6]; virodhamine 2.5 μM
  inhibition of the enzyme activity at the concentration chosen: > 60%

## CCCCC/C=C\C/C=C\C/C=C\C/C=C\CCCC(=O)O [arachidonic acid]
[1]; ref 46
  critical micellar concentration (CMC): 73 µM
[1]; ref 47
  critical micellar concentration (CMC): ~ 30 μM

## CCCCC/C=C\C/C=C\C/C=C\C/C=C\CCCCO [arachidonoyl alcohol]
[1]; ref 46
  critical micellar concentration (CMC): 30 µM

## R-(−)-deprenyl hydrochloride
[7]
  inhibition of MAO activity in NS-1 cells: > 90%
